Key:
Type in all cases: cell-based
[1] = Cytotoxicity against mouse ScGT1 cells at 1 uM after 5 days by calcein-AM staining; details: scgt1, 120 h
Summary of the method: (§1)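 ScGT1 cells in DMEM + 10% FBS, plated at 25000 cells per well. Compounds dissolved in 100% DMSO and diluted in PBS, then added at 1 nM–10 μM for 5 days at 37 °C, 5% CO₂. Viability read by Calcein-AM fluorescence on a plate reader as percent viable cells vs untreated control; LC₅₀ taken as the 50% lethal concentration.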

ScGT1 = experiment: Antiprion activity against scrapie prion protein replication in mouse ScGT1 cells assessed as inhibition of formation of PrPSc from PrPc after 5 days by western-blot analysis; set-up: concentration or dose not given beside the values; details: dose or concentration not given here
Summary of the method: (§2)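 ScGT1 cells in DMEM + 10% FBS, split 1:10 into Petri dishes and grown 2 days at 37 °C, 5% CO₂. Compounds added at non-toxic concentrations from 0.1 nM upward and left 5 days. Proteins then extracted, quantified, digested with proteinase K and Western-blotted. Densitometry of PK-resistant PrP gives percent remaining vs untreated cells; EC₅₀ taken as the concentration for half-maximal inhibition.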

[2] = Cytotoxicity against mouse ScGT1 cells at after 5 days by calcein-AM staining; details: read-out: LC50; summary of the method: as §1
[3] = Antiprion activity against scrapie prion protein replication in mouse ScGT1 cells assessed as inhibition of formation of PrPSc from PrPc […] after 5 days by western-blot analysis; details: ScGT1, 120 h; summary of the method: as §2

CC[C@H](C)[C@@H](NC1=C(Cl)C(=O)C(N[C@@H](C)C(=O)OC)=C(Cl)C1=O)C(=O)OC
Activity [1]: 88.2%
inhibition (ScGT1): 6.6%

COC(=O)[C@H](C)NC1=C(Cl)C(=O)C(N[C@@H](CCSC)C(=O)OC)=C(Cl)C1=O
Activity [1]: 95.5%
inhibition (ScGT1): 4.8%

COC(=O)[C@H](C)NC1=C(Cl)C(=O)C(N[C@@H](Cc2ccccc2)C(=O)OC)=C(Cl)C1=O
Activity [1]: 68.4%
CC50 at 120 h [2]: 2400 nM
inhibition (ScGT1): 73.2%
EC50 [3]: 870 nM

COC(=O)[C@H](C)NC1=C(Br)C(=O)C(N[C@@H](Cc2ccccc2)C(=O)OC)=C(Br)C1=O
Activity [1]: 80.2%
inhibition (ScGT1): 18.1%
EC50 [3]: 3600 nM

COC(=O)[C@H](C)NC1=C(Br)C(=O)C(N[C@@H](C)C(=O)OC)=C(Br)C1=O
Activity [1]: 91.2%
inhibition (ScGT1): 0.29%

COC(=O)[C@H](C)NC1=C(Br)C(=O)C(N[C@@H](Cc2c[nH]c3ccccc23)C(=O)OC)=C(Br)C1=O
Activity [1]: 65.9%
inhibition (ScGT1): 0.43%

CC[C@H](C)[C@@H](NC1=C(Br)C(=O)C(N[C@@H](C)C(=O)OC)=C(Br)C1=O)C(=O)OC
Activity [1]: 91.3%
inhibition (ScGT1): 28.1%

COC(=O)[C@H](C)NC1=C(Br)C(=O)C(N[C@@H](CCCNC(=N)N[N+](=O)[O-])C(=O)OC)=C(Br)C1=O
Activity [1]: 74.1%
inhibition (ScGT1): 0.31%

COC(=O)[C@H](C)NC1=C(Cl)C(=O)C(N[C@@H](Cc2c[nH]c3ccccc23)C(=O)OC)=C(Cl)C1=O
Activity [1]: 96%
inhibition (ScGT1): 0.25%
EC50 [3]: 7700 nM

COC(=O)[C@H](C)NC1=C(Cl)C(=O)C(N[C@@H](CCCNC(=N)N[N+](=O)[O-])C(=O)OC)=C(Cl)C1=O
Activity [1]: 81.4%
inhibition (ScGT1): 0.23%

COC(=O)[C@H](C)NC1=C(Cl)C(=O)C(N[C@@H](C)C(=O)OC)=C(Cl)C1=O
Activity [1]: 71.6%
inhibition (ScGT1): 0.36%

COC(=O)[C@H](C)NC1=C(Br)C(=O)C(N[C@@H](CCCCNC(=O)OC(C)(C)C)C(=O)OC)=C(Br)C1=O
Activity [1]: 52.3%

COC(=O)[C@H](C)NC1=C(Cl)C(=O)C(N[C@@H](CCCCNC(=O)OC(C)(C)C)C(=O)OC)=C(Cl)C1=O
Activity [1]: 40.7%

COC(=O)[C@H](C)NC1=C(Br)C(=O)C(N[C@@H](CCSC)C(=O)OC)=C(Br)C1=O
Activity [1]: 96.1%
inhibition (ScGT1): 11.4%
